Measurements taken from ChEMBL document CHEMBL1134902, “Quinoline-3-carbothioamides and related compounds as novel immunomodulating agents” (2002).

Assays:
Assay type in all cases: functional
[1] = test system: Mus musculus; test: Activity expressed as percent inhibition of anti-TNP IgM level in TNP-LPS immunized mice, at a dose of 10 mg/kg perorally; details: route oral
In short: (§1)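 Female (C57BL/6 × DBA/2)F1 mice, 6 weeks old, immunized i.v. with TNP-LPS on day 0, then randomized (7/group). Compound given orally on days 0 and 1. Serum taken on day 4 and anti-TNP IgM measured by ELISA. Result given as % inhibition of IgM level versus control, with significance by Student's t-test.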

[2] = test system: Mus musculus; test: Antinephritic activity against Graft-Versus-Host Disease (GVHD) induced (C57BL/6DBA/2)F1 mice at a dose of 32 mg/kg administered perorally; details: route oral
In short: (§2)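 Chronic GVHD induced in 6-week-old female (C57BL/6 × DBA/2)F1 mice by two injections of DBA/2 spleen cells (5 × 10⁷ each), given 5 days apart. Oral dosing once daily for 8 weeks, starting 3 days after the second injection. Urinary albumin measured after the last dose by single radial immunodiffusion with rabbit anti-mouse albumin antiserum. 10 mice/group; % inhibition of proteinuria; Student's t-test.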

[3] = test system: Mus musculus; test: Activity was expressed as percent inhibition of anti-TNP IgM level in TNP-LPS immunized mice, at a dose of 100 mg/kg perorally; details: route oral; in short: as §1
[4] = test system: Mus musculus; test: Activity was expressed as percent inhibition of anti-TNP IgM level in TNP-LPS immunized mice, at a dose of 1 mg/kg perorally; details: route oral; in short: as §1
[5] = test system: Mus musculus; test: Antinephritic activity against Graft-Versus-Host Disease (GVHD) induced (C57BL/6DBA/2) F1 mice at a dose of 32 mg/kg administered perorally; details: route oral; in short: as §2
[6] = test system: Mus musculus; test: Activity was expressed as percent inhibition of anti-TNP IgM level in TNP-LPS immunized mice, at a dose of 0.1 mg/kg perorally; details: route oral; in short: as §1
[7] = test system: Mus musculus; test: Inhibition of anti-DNA antibody in autoimmune diseased MRL/I mice at a dose of 0.32 mg/Kg administered perorally; details: po
[8] = test system: Mus musculus; test: Inhibition of histological score (Nephritis in the kidneys) in the autoimmune diseased MRL/l mice at a dose of 0.32 mg/kg administered perorally; details: route oral
[9] = test system: Mus musculus; test: Inhibition of histological score (Nephritis in the kidneys) in the autoimmune diseased MRL/l mice at a dose of 3.2 mg/Kg administered perorally; details: po
[10] = test system: Mus musculus; test: Inhibition of histological score (Nephritis in the kidneys) in the autoimmune diseased MRL/l mice at a dose of 1 mg/Kg administered perorally; details: po
[11] = test system: Mus musculus; test: Inhibition of anti-DNA antibody in autoimmune diseased MRL/I mice at a dose of 3.2 mg/kg administered perorally; details: route oral
[12] = test system: Mus musculus; test: Activity was expressed as percent inhibition of anti-TNP IgM level in TNP-LPS immunized mice, at a dose of 0.01 mg/kg perorally; details: route oral; in short: as §1
[13] = test system: Mus musculus; test: Inhibition of anti-DNA antibody in autoimmune diseased MRL/I mice at a dose of 1 mg/kg administered perorally; details: route oral

SMILES | inhibition in vivo at 10 mg/kg [1] [%] | inhibition in vivo at 32 mg/kg [2] [%] | other results
Cc1cc(Cl)cc2c1N(C)C(=O)/C(=C(/S)N(C)c1ccccc1)C2=O | 17 | – | –
CN1C(=O)/C(=C(/S)N(C)c2cccc(Cl)c2)C(=O)c2cc(Cl)ccc21 | 63 | – | –
COCCCN(/C(S)=C1/C(=O)c2cc(Cl)ccc2N(C)C1=O)c1ccccc1 | 31 | – | –
CN1C(=O)/C(=C(/S)N(C)c2ccccc2)C(=O)c2ccc(Cl)cc21 | – | -23 | –
CN(C(=O)c1c(O)c2ccccc2n(C)c1=O)c1ccccc1 [ROQUINIMEX] | 41 | – | inhibition in vivo at 100 mg/kg [3]: 49%; inhibition in vivo at 1 mg/kg [4]: 13%
Cn1c(=O)c(C(=S)N(c2ccccc2)C(C)(C)C)c(O)c2cc(Cl)ccc21 | 11 | – | –
CN1C(=O)/C(=C(/S)N(C)c2ccccc2)C(=O)c2ccccc21 | – | 85 | –
Cc1ccc2c(c1)C(=O)/C(=C(\S)N(C)c1ccccc1)C(=O)N2C | 20 | – | –
C=CCN(C(=S)c1c(O)c2cc(Cl)ccc2n(C)c1=O)c1ccccc1 | – | 96 | –
CSc1ccc2c(c1)c(O)c(C(=S)N(C)c1ccccc1)c(=O)n2C | 32 | 99 | –
CSc1ccc(N(C)C(=O)c2c(O)c3cc(SC)ccc3n(C)c2=O)cc1 | – | 87 | –
CN1C(=O)/C(=C(/S)N(C)c2ccc(Br)cc2)C(=O)c2cc(Cl)ccc21 | 50 | – | –
CN1C(=O)/C(=C(/S)N(C)c2ccccc2)C(=O)c2cc(OC(F)(F)F)ccc21 | 19 | – | –
COc1ccc2c(c1)c(O)c(C(=S)N(C)c1ccccc1)c(=O)n2C | 31 | 99 | –
CN1C(=O)/C(=C(/S)N(C)c2ccccc2)C(=O)c2cc(-n3cccc3)ccc21 | -10 | – | –
CSCCN(C(=O)c1c(O)c2cc(SC)ccc2n(C)c1=O)c1ccccc1 | – | 65 | –
CSc1ccc2c(c1)c(=O)c(C(=S)N(C)c1ccccc1)c(S)n2C | – | 37 | –

SMILES | inhibition in vivo at 10 mg/kg [1] [%] | inhibition in vivo at 32 mg/kg [2] [%] | other results
CN1C(=O)/C(=C(/S)N(C)c2cccs2)C(=O)c2cc(Cl)ccc21 | 19 | – | –
COc1ccc(N(C)/C(S)=C2/C(=O)c3cc(Cl)ccc3N(C)C2=O)cc1 | 45 | 97 | –
CN1C(=O)/C(=C(/S)N(C)c2ccc(Cl)cc2)C(=O)c2cc(Cl)ccc21 | 47 | – | –
CN1C(=O)/C(=C(/S)N(C)c2cccc(C(F)(F)F)c2)C(=O)c2cc(Cl)ccc21 | 29 | – | –
CN1C(=O)/C(=C(/S)N(C)c2ccc(OC(F)(F)F)cc2)C(=O)c2cc(Cl)ccc21 | 39 | – | –
Cn1c(=O)c(/C(S)=N/c2ccccc2)c(O)c2cc(Cl)ccc21 | 38 | – | –
CS/C(=N\c1ccccc1)c1c(O)c2cc(SC)ccc2n(C)c1=O | – | 84 | –
CSc1ccc2c(c1)c(O)c(S(=O)(=O)N(C)c1ccccc1)c(=O)n2C | – | 53 | –
Cc1ccc(N(C)/C(S)=C2/C(=O)c3cc(Cl)ccc3N(C)C2=O)cc1 | 23 | – | –
CSc1ccc2c(c1)c(=O)c(C(=O)N(C)c1ccccc1)c(S)n2C | – | 96 | –
CN1C(=O)/C(=C(/S)N(C)c2ccc(F)cc2)C(=O)c2cc(Cl)ccc21 | 54 | – | –
CSc1ccc2c(c1)c(O)c(C(=O)N(C)c1ccccc1)c(=O)n2C | 67 | – | inhibition in vivo at 32 mg/kg [5]: 100%; inhibition in vivo at 1 mg/kg [4]: 50%; inhibition in vivo at 0.1 mg/kg [6]: 18%
CN1C(=O)/C(=C(/S)N(C)c2ccccc2)C(=O)c2cc(Br)ccc21 | 56 | 98 | –
COc1cccc(N(C)/C(S)=C2/C(=O)c3cc(Cl)ccc3N(C)C2=O)c1 | 30 | 74 | –
CN1C(=O)/C(=C(/S)N(C)c2ccccc2)C(=O)c2cc(Cl)ccc21 | 64 | 100 | inhibition in vivo at 100 mg/kg [3]: 77%; inhibition in vivo at 0.32 mg/kg [7]: 52%; inhibition in vivo at 0.32 mg/kg [8]: 67%; inhibition in vivo at 3.2 mg/kg [9]: 85%; inhibition in vivo at 1 mg/kg [10]: 85%; inhibition in vivo at 3.2 mg/kg [11]: 83%; inhibition in vivo at 1 mg/kg [4]: 33%; inhibition in vivo at 0.01 mg/kg [12]: -3%; inhibition in vivo at 0.1 mg/kg [6]: 22%; inhibition in vivo at 1 mg/kg [13]: 73%
CN1C(=O)/C(=C(/S)N(C)c2ccc(F)c(F)c2)C(=O)c2cc(Cl)ccc21 | 62 | – | –
